Each structure is given as a SMILES string. Calls of active or inactive are those of the source.

In data set [1] the target is T1, Protein cereblon/3-hydroxy-3-methylglutaryl-coenzyme A reductase (Cricetulus griseus) (UniProt P00347+G3H338). Kind of data set: Protac activity at CRBN/HMGCR in Insig-1/Insig-2 deficient Chinese hamster SRD15 cells assessed as HMGCR level at 0.3 uM after 16 hrs by immunoblotting analysis (reference value: 1). A digest of the protocol:
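Dose-response in SRD15 cells in Medium A with 5% FBS, 16 h treatment, DMSO final 0.1% or lower. RIPA lysates immunoblotted for HMGCR. HMGCR densitometry normalized to actin, with the DMSO group set to 1. Three repeats. DC50 is taken from a dose-response fit of the semi-quantitative blots, mean of 3 independent experiments.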
Target sequence in this assay (G3H338 1-445 partner): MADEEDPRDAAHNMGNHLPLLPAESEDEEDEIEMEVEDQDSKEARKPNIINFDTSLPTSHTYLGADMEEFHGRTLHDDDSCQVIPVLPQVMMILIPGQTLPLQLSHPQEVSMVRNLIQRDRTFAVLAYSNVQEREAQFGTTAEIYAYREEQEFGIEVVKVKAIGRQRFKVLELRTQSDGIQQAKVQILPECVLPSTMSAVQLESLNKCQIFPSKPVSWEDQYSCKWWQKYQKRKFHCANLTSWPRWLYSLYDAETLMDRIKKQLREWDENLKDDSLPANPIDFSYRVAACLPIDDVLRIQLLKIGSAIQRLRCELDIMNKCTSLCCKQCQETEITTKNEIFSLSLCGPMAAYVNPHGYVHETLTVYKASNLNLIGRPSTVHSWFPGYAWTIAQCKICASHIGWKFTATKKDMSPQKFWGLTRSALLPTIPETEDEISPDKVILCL
Target sequence in this assay (P00347 whole entry): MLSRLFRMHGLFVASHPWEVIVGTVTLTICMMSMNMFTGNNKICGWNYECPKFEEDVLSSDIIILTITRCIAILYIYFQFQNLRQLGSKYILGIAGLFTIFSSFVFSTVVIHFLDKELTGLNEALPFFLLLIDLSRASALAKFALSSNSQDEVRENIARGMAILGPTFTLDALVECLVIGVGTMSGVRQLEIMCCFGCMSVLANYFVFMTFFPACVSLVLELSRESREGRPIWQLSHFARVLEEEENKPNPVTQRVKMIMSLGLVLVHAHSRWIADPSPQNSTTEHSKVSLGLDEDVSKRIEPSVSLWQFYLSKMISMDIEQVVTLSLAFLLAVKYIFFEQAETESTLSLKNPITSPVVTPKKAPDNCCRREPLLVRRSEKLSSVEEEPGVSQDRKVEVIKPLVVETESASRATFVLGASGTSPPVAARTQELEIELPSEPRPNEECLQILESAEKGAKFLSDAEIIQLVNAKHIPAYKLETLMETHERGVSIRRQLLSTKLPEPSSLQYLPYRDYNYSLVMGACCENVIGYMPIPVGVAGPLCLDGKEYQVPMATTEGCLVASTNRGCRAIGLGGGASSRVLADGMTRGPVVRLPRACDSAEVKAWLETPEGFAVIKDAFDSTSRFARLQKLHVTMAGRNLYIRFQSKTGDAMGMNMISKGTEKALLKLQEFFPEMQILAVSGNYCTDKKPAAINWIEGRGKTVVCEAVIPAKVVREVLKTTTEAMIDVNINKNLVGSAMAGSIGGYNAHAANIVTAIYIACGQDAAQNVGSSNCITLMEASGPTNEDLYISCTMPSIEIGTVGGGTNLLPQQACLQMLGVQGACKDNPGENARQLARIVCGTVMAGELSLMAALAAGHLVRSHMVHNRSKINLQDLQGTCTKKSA
In general terms: Immunoblotting shows a protein as a band on a membrane.

Data set [2] has as its target T1, Protein cereblon/3-hydroxy-3-methylglutaryl-coenzyme A reductase (Cricetulus griseus). Kind of data set: Protac activity at CRBN/HMGCR in Insig-1/Insig-2 deficient Chinese hamster SRD15 cells assessed as HMGCR level at 1 uM after 16 hrs in presence of 1 uM P22A-Et by immunoblotting analysis (reference value: 1).
Data set [3] shares this target. Kind of data set: Protac activity at CRBN/HMGCR in Insig-1/Insig-2 deficient Chinese hamster SRD15 cells assessed as induction of HMGCR degradation at 1 uM preincubated for 16 hrs followed by addition of proteasome inhibitor MG132 and further incubated for 3 hrs by Western blot analysis. A digest of the protocol:
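SRD15 cells treated with 1 μM degrader for 16 h, then for 3 h with 10 μM MG132 or with MLN-4924 at the indicated concentrations. HMGCR by immunoblot.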

Data set [4] in a line: Effect on HMGCR mRNA expression in Chinese hamster SRD15 cells at 1 uM after 16 hrs by quantitative real-time PCR analysis. It counts as ADME, Cricetulus griseus. A digest of the protocol: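 SRD15 cells (Insig-1/Insig-2-deficient CHO-7) in Medium A with 5% FBS, compound for 16 h; Hmgcr mRNA by quantitative real-time PCR in triplicate, comparative CT method normalized to hamster GAPDH, control defined as 1; mean ± s.d., n = 3 independent experiments.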
On the technique in general: In qPCR the cycle at which signal appears reflects the starting amount.

Data set [5] deals with T2, Protein cereblon/3-hydroxy-3-methylglutaryl-coenzyme A reductase (Homo sapiens) (UniProt P04035+Q96SW2). Kind of data set: Protac activity at human Flag-tagged CRBN/Myc-tagged HMGCR expressed in HEK293T cells assessed as induction of HMGCR immunoprecipitation at 1 uM preincubated for 16 hrs followed by MG132 addition addition and measured after 5 hrs in presence of MG132 by Western blot analysis. Particulars: HEK-293T. It counts as cell-based.

Data set [6] has as its target T2, Protein cereblon/3-hydroxy-3-methylglutaryl-coenzyme A reductase (Homo sapiens). The data set is described as follows: Protac activity at human Flag-tagged CRBN/Myc-tagged HMGCR expressed in HEK293T cells assessed as induction of HMGCR immunoprecipitation 1 uM preincubated for 16 hrs followed by atorvastatin addition addition and measured after 5 hrs in presence of MG132 by Western blot analysis. It counts as cell-based. Particulars: HEK-293T.

Data set [7] has the same target. The data set is described as follows: Protac activity at human Flag-tagged CRBN/T7-tagged HMGCR expressed in Chinese hamster SRD15 cells transfected with HA-tagged ubiquitin assessed as increase in HMGCR immunoprecipitation 1 uM preincubated for 16 hrs followed by MG132 addition addition and measured after 5 hrs by Western blot analysis. It is filed as cell-based.

The subject of a further data set is Huh-7. Kind of data set: Effect on total neutral lipid in human HuH7 cells assessed change in lipid droplet count at 1 uM after 16 hrs by Oil Red O staining based method. It counts as ADME, cell-based. Particulars: huh-7, 16 h. A digest of the protocol: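 Huh7 cells on glass coverslips, treated, fixed in 4% paraformaldehyde in PBS 30 min at room temperature, stained 15 min with 0.5% (w/v) Oil Red O in propylene glycol, washed in water; lipid droplets examined relative to DMSO.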

T2 sequence (P04035 whole entry, looked up): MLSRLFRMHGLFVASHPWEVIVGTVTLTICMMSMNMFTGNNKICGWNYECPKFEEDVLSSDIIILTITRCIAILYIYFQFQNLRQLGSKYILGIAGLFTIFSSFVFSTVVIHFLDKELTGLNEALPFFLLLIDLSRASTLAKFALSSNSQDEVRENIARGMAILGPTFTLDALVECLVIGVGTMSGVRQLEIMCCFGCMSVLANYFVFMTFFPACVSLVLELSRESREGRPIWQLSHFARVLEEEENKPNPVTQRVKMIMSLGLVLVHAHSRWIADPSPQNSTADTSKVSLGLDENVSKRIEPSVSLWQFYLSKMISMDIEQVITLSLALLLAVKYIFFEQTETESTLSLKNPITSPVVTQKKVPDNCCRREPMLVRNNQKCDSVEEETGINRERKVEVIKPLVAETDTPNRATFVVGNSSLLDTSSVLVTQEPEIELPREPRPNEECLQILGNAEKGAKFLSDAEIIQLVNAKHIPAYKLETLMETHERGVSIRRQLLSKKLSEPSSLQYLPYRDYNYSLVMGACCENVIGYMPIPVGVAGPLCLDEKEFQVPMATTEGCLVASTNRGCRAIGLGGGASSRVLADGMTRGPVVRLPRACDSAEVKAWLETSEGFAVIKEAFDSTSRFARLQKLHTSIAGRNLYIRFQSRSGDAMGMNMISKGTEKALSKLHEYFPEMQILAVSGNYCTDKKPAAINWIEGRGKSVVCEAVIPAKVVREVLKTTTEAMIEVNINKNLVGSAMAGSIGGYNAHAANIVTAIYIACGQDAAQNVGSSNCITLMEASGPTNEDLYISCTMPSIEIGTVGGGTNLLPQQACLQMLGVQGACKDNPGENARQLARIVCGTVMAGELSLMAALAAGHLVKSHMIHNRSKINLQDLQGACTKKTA
T2 sequence (Q96SW2 whole entry, looked up): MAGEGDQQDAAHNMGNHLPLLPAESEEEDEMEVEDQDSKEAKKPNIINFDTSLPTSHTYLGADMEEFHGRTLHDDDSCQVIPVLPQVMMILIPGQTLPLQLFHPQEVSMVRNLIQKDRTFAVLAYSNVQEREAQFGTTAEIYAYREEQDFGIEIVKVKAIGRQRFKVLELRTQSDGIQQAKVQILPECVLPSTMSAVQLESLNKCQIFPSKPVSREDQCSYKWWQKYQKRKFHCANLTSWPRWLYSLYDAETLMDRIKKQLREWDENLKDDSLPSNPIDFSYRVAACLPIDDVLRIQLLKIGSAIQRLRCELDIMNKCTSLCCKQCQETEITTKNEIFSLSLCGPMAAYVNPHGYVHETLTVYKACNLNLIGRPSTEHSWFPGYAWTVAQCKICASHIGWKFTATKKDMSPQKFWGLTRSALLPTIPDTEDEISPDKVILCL

Turning to `CC(C)c1c(C(=O)Nc2ccccc2)c(-c2cccc(OCCCc3cn(CCOCCOCCOCCOCCNc4cccc5c4C(=O)N(C4CCC(=O)NC4=O)C5=O)nn3)c2)c(-c2ccc(F)cc2)n1CC[C@@H](O)C[C@@H](O)CC(=O)O` (stereo partly drawn), the fold change (FC) in data set [1] turned out to be 0.4; in data set [2], 1.1. Also, the outcome in data set [3] and in data set [6] was inactive. The Activity result (in data set [4]; in the data set with Huh-7) was “Non-Toxic” in each case. Moreover, the outcome in data set [5] and in data set [7] was Active.

Source of the values: ChEMBL document CHEMBL4602720, “Degradation versus Inhibition: Development of Proteolysis-Targeting Chimeras for Overcoming Statin-Induced Compensatory Upregulation of 3-Hydroxy-3-methylglutaryl Coenzyme A Reductase” (J Med Chem, 2020).
